SMILES strings stand for the structures. ≈ marks a conversion by molar mass, not a printed value.

Series [1] relates to Mus musculus. Kind of series: Hypolipidemic activity in Swiss albino mouse assessed as decrease in plasma triglyceride level at 50 mg/kg, po administered daily for 8 days measured on day 9 by spectrophotometry relative to control. It is filed as functional. Details: scale not given: the % may be the effect or the level left. In short, it runs like this: (§1)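 Male Swiss albino mice (moderately hypertriglyceridemic model) dosed by oral gavage at 50 mg/kg body weight once daily for 8 days; plasma triglyceride and total cholesterol measured. Percent change calculated relative to vehicle-treated control group; mean ± SE, n = 10 mice per group.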

Series [2] relates to Mus musculus. Kind of series: Hypolipidemic activity in Swiss albino mouse assessed as decrease in plasma total cholesterol level at 50 mg/kg, po administered daily for 8 days measured on day 9 by spectrophotometry relative to control. It is filed as functional. Details: scale not given: the % may be the effect or the level left. The essentials:
as §1

Series [3] can be described thus: Octanol-buffer partition coefficient, log P of the compound at pH 7.4 by HPLC. It is filed as physicochemical. In short, it runs like this: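 Partition coefficient determined by HPLC in an octanol–buffer system at pH 7.4, 25 °C.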
Series [4] is described as follows: Aqueous solubility of the compound in 0.1 M phosphate buffer at pH 5.2 after 4 hrs by HPLC method. It is filed as physicochemical.
Series [5] can be described thus: Aqueous solubility of the compound in 0.2 M phosphate buffer at pH 7.4 after 4 hrs by HPLC method. The format is physicochemical.
The nature of series [6]: Aqueous solubility of the compound in 0.1 M boric acid buffer at pH 9.0 after 4 hrs by HPLC method. It is filed as physicochemical.
Series [7] concerns Mus musculus. Kind of series: Hypolipidemic activity in Swiss albino mouse assessed as change in plasma total cholesterol level at 50 mg/kg, po administered daily for 8 days measured on day 9 by spectrophotometry relative to control. The format is functional. In short, it runs like this:
as §1

Series [8] is described as follows: Aqueous solubility of the compound in 0.1 M citric acid buffer at pH 3.0 after 4 hrs by HPLC method. It is filed as physicochemical. The conditions noted are these: pH 3, 4 h.
Series [9] in a line: Aqueous solubility of the compound in 0.2 M hydrochloric acid buffer at pH 1.0 after 4 hrs by HPLC method. The format is physicochemical.

As to `CC(C)OC(=O)OC(C)OC(=O)C(C)(C)Oc1ccc(C(=O)c2ccc(Cl)cc2)cc1` (centres undefined), the figures for the Activity in series [1] and in [2] were 47% and 7.7%, respectively. Also, the logD in series [3] was found to be 5.43. In addition, the solubility at 4 h turned out to be 1 ng/mL (≈ 2.23 nM) in series [4], 1 ng/mL (≈ 2.23 nM) in series [5] and 22 ng/mL (≈ 49 nM) in [6].
As for `CC(C)(C)C(=O)OCOC(=O)C(C)(C)Oc1ccc(C(=O)c2ccc(Cl)cc2)cc1`, the Activity in series [1] was found to be 45%; in series [2], 9%. Besides, the pH-dependent lipophilicity (logD) in [3] stood at 4.7. In addition, the solubility at 4 h in series [4] is 1 ng/mL (≈ 2.31 nM); in series [5], 2 ng/mL (≈ 4.62 nM); in [6], 1 ng/mL (≈ 2.31 nM).
With `CC(=O)OC(C)OC(=O)C(C)(C)Oc1ccc(C(=O)c2ccc(Cl)cc2)cc1` (centres undefined), the Activity was 33.1% in series [1] and -3.5% in series [7]. In series [3], this compound came in with a log distribution coefficient (logD) of 4.65. In addition, the solubility at 4 h in [4] was determined as 3 ng/mL (≈ 7.41 nM); in series [5] it was 2 ng/mL (≈ 4.94 nM); in series [6], 3 ng/mL (≈ 7.41 nM).
Regarding `CC(C)OC(=O)OCOC(=O)C(C)(C)Oc1ccc(C(=O)c2ccc(Cl)cc2)cc1`, the Activity in series [1] is recorded as 33.1%; in series [2], 7.2%. The compound further gave a logD in series [3] of 4.91. Also, in series [8], the solubility is 2 ng/mL (≈ 4.6 nM). Also, the solubility at 4 h is 2 ng/mL (≈ 4.6 nM) in [4], 2 ng/mL (≈ 4.6 nM) in [5] and 6 ng/mL (≈ 13.8 nM) in series [6].
Turning to `CC(C)(Oc1ccc(C(=O)c2ccc(Cl)cc2)cc1)C(=O)OCCN1CCOCC1`, the Activity in series [1] is 27.6%; in series [2], 2.4%. The same compound yielded a pH-dependent lipophilicity (logD) in series [3] of 3.5. Also, the solubility is 5 ng/mL (≈ 11.6 nM) in [9] (buffer, pH 1, 4 h) and 15 ng/mL (≈ 34.7 nM) in [8]. In addition, the solubility at 4 h in series [4] stood at 38000 ng/mL (≈ 88000 nM); in [5], 1920 ng/mL (≈ 4450 nM); in series [6], 4800 ng/mL (≈ 11100 nM).
`Cc1oc(=O)oc1COC(=O)C(C)(C)Oc1ccc(C(=O)c2ccc(Cl)cc2)cc1`: the Activity came to 27.2% in [1] and 11.2% in [2]. Besides, the log distribution coefficient (logD) in [3] is 4.35. The solubility at 4 h in [9] (0.2 M hydrochloric acid buffer, pH 1) was 230 ng/mL (≈ 534 nM); in series [4], 3 ng/mL (≈ 6.96 nM); in [5], 2 ng/mL (≈ 4.64 nM); in series [6] it was 4 ng/mL (≈ 9.28 nM). Besides, the solubility in series [8] was found to be 2 ng/mL (≈ 4.64 nM).
Regarding `CC(C)OC(=O)C(C)(C)Oc1ccc(C(=O)c2ccc(Cl)cc2)cc1` [FENOFIBRATE], the Activity in series [1] is on record as 48.6%; in [2], 5.5%. This compound returned a logD in series [3] of 4.78.

In general, logD refers to lipophilicity at a set pH, counting ionised and neutral species. For orientation: solubility means the concentration that dissolves in the medium under given conditions.

The values above are taken from ChEMBL document CHEMBL1817557, “Synthesis and biological evaluation of orally active hypolipidemic agents” (J Med Chem, 2011).
